PG9 Ab binder = PG9 antibody binding by small molecule; 0.43% of 360,000 active; AID 624416; TR-FRET gp120-PG9 antibody binding; inhibition, % at 6.7 µM; in the data active = inhibition above about 8.5%
Rev-erbA mod = modulates human Rev-erb alpha binding to DNA; Rev-erbα–FITC-DNA binding, fluorescence polarization, 90 min; P20393; 0.79% of 370,000 active; activity, % at 10 µM;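 active = activity above about 14%, limit read from the data; passing the limit was not always enough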
NR2E3 ag-1 = agonists of human NR2E3 nuclear receptor. AID 602229. CHO-S Gal4-NCOR/VP16-NR2E3 two-hybrid, luciferase. 0.35% of 360,000 active. Q9Y5X4. inhibition of corepressor binding, % at 3.98 µM;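 active = inhibition above the mean of all tested compounds plus 3 SD, cut at about 70% in these data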;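 also: higher means lower luciferase signal from less NR2E3 corepressor binding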
Target sequence (Q9Y5X4 whole entry, looked up, the tested form may be a part): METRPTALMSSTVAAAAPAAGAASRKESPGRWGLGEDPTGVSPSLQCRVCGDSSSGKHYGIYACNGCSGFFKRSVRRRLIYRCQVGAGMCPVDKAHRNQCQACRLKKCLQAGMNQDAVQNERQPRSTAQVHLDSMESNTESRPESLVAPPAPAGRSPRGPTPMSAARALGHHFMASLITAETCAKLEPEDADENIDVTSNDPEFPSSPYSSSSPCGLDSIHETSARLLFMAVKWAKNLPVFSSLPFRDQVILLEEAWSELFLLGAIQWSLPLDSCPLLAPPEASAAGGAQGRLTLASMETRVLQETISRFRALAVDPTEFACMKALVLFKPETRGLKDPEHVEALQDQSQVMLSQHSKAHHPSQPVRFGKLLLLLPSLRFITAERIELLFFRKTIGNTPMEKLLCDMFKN
NR2E3 ag-2 = activates human photoreceptor nuclear receptor NR2E3; Q9Y5X4; GST-NR2E3/biotin-RetCOR TR-FRET, 1536-well; inhibition of corepressor binding, % at 4.78 µM; 0.12% of 320,000 active; AID 2300;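 active = percent inhibition above the cutoff of mean plus 3 SD of all tested compounds, set per screening campaign, cut at about 20% in these data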
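Material: NR2E3–RetCOR corepressor complex / Amount: 1.35 nM GST-NR2E3 / Medium: Tris pH 7.5 / Compound: single nominal compound dose of 4.8 µM / Incubation: 5 h at 4 °C / Technique: TR-FRET, Eu(K)-anti-GST donor, streptavidin-D2 acceptor, ex 340, em 617/671 nm / Read-out basis: percent loss of FRET ratio relative to control wells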
GalR3 antagonist = human GalR3 antagonism; O60755; HEK293 GalR3-CNG cAMP membrane potential fluorescence; galR3 body fused to GalR1 C-terminus; inhibition, % at 3 µM; 0.44% of 360,000 active; AID 651719;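 active = inhibition above the screen-wide average plus 3 SD, cut at about 13% in these data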;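 also: forskolin and galanin both at EC90 stimulate the cells; cAMP rise reported by CNG channel membrane potential dye signal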
NR2E3 ag confirm = confirmation of human NR2E3 agonists | shares compounds with NR2E3 ag-1 | CHO-S mammalian two-hybrid NR2E3-NCOR, luciferase luminescence | inhibition, % at 3.98 µM | 51% of 2,300 active;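 active = average inhibition above a cutoff equal to the mean inhibition of all tested compounds plus one SD, cut at about 70% in these data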
GAL4-VP16 luc = GAL4-VP16 reporter inhibition in NR2E3 agonist counterscreen; inhibition, % at 3.98 µM; AID 624379; shares compounds with NR2E3 ag-1; 29% of 2,300 active; CHO-S GAL4-VP16 luciferase reporter, luminescence;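 active = mean inhibition above a cutoff equal to the average over all tested compounds plus one standard deviation, cut at about 70% in these data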;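 also: luciferase from a UAS reporter driven by GAL4-VP16 transactivation; higher means less reporter light so more repression of VP16 activity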
A number is an active result; - = inactive; . = not tested or not shown. Hits are enriched below; roughly 1.8% of the tested compounds scored in any of these assays.

SMILES	PG9 Ab binder	Rev-erbA mod	NR2E3 ag-1	NR2E3 ag-2	GalR3 antagonist	NR2E3 ag confirm	GAL4-VP16 luc
Cc1cn([C@@H](CCCCNC(=O)OC(C)(C)C)C(=O)NCCCCCCCCCCC(=O)N2CCN(C(=O)OC(C)(C)C)CC2)nn1	.	.	-	-	.	74	-
Cc1cc(NC2CCCCC2)nc(NCc2ccccc2)n1	-	-	75.0	-	-	91.7	75.7
CCOc1ccc(-n2c(SCC(=O)Nc3ccc(S(=O)(=O)Nc4nccs4)cc3)nnc2-c2ccccc2)cc1	.	-	.	.	.	.	.
c1ccc(-c2nc(NCc3ccco3)c3ccccc3n2)nc1	-	-	83	-	-	-	-
CCc1ccc(S(=O)(=O)/N=C2\C=C(Nc3cccc(C(=O)O)c3)C(=O)c3ccccc32)cc1	-	-	-	-	-	.	.
Cc1ccc(-c2cc3nc(-c4ccco4)cc(N4CCN(Cc5ccoc5)CC4)n3n2)cc1	.	-	.	.	.	.	.
Cc1cnc(C(=O)Nc2cccc3cccnc23)cn1	-	-	77	.	-	-	-
CN(CC(=O)Nc1ccccc1Cl)C(=O)c1cccc(S(=O)(=O)N2CCN(c3ccccc3)CC2)c1	-	-	-	.	-	82	-
COc1ccc(OC)c2[nH]c(=O)c(CCNC(=O)C(C)C)cc12	-	-	-	-	-	.	.
Cc1nc2ccccc2c2nc3ccccc3n12	-	-	-	-	-	.	.
CN(Cc1ccc(OC(F)F)cc1)C(=O)c1cccc(S(=O)(=O)N2CCN(c3ccccc3)CC2)c1	-	-	83	.	-	85	-
C/C(=N\NC(=S)NC1CCCCC1)c1ccccc1	-	-	-	-	-	-	-
COc1ccc([C@@]23Oc4cc(OC)cc(OC)c4[C@]2(O)[C@H](O)[C@H](C(=O)N(C)C)[C@H]3c2ccccc2)cc1	-	-	101	.	-	98	96
N#Cc1c2n(c3c(=O)n(CC(=O)c4ccc(Br)cc4)cnc13)CCCC2	-	-	-	-	-	.	.
O=C(NC1CCN(Cc2ccccc2)CC1)c1cc(-c2ccccn2)nc2ccccc12	-	-	-	-	-	.	.
Cc1cc(=O)[nH]c(SCc2nnc(-c3ccccc3)o2)n1	-	-	-	-	-	.	.
CCOC(=O)[C@@]12CCCC3=C1N(CCC3)C(=O)[C@H]2CC(=O)NCCc1ccccc1OC	.	-	.	.	.	.	.
Cc1c(Cl)ccc2sc(N3CCN(C(=O)C4=COCCO4)CC3)nc12	-	-	78.7	-	-	89.7	-
COc1ccccc1CNS(=O)(=O)c1ccc2c(c1)CC(C)N2C(=O)C1CCC1 (centres undefined)	-	-	72	-	-	72	-
CCCCOc1ccc(S(=O)(=O)Nc2cccnc2)cc1	-	-	94.3	-	-	90.1	74.4
CCc1ccc(NC(=S)N(CCCN2CCOCC2)Cc2ccco2)cc1	-	-	-	-	-	-	-
NC(=O)c1ncn([C@@H]2O[C@H](C(=O)N[C@H](Cc3ccccc3)C(=O)N3CCN(c4ccc(Cl)cn4)CC3)[C@@H](O)[C@H]2O)n1	-	-	.	.	-	.	.
COC(=O)[C@]12C[C@H](CC(=O)NCc3cccc(C(F)(F)F)c3)C(=O)N(Cc3ccc(Cl)cc3Cl)C1=C[C@H](C(C)C)O[C@@H]2C1CC1	.	-	.	.	.	.	.
O=C(Nc1ccc(OC(F)(F)F)cc1)N1CCN(c2ccnc3cc(Cl)ccc23)CC1	-	-	-	-	-	93.9	-
Cc1[nH]c(=O)nc(SCc2cccc(Cl)c2)c1C#N	-	-	-	-	-	.	.
SMILES	PG9 Ab binder	Rev-erbA mod	NR2E3 ag-1	NR2E3 ag-2	GalR3 antagonist	NR2E3 ag confirm	GAL4-VP16 luc
O=C(CSc1ncccc1C(=O)O)Nc1ccc2c(c1)OCCO2	-	-	-	-	-	-	-
COc1ccc(/C=C/c2cc(O)cc(OC3OC(CO)C(O)C(O)C3O)c2)cc1 (centres undefined)	-	-	-	.	-	.	.
CC(COc1cccc(Br)c1)CN1CCC(C(O)(c2ccccc2)c2ccccc2)CC1 (centres undefined)	.	-	.	.	.	.	.
Nc1c(C(=O)Nc2ccccc2)sc2nc(N3CCOCC3)c3c(c12)CCCC3	-	-	-	.	-	.	.
C[C@H](O)[C@@H]1CN2CCc3c([nH]c4c(-c5ccc6c(c5)OCO6)cccc34)[C@@H]2C[C@@H]1N(C)C(=O)c1ccco1	.	-	.	.	.	.	.
Cc1cc(C)c(S(=O)(=O)/N=C2\C=C(Nc3ccc(C(=O)O)cc3)C(=O)c3ccccc32)c(C)c1	-	-	111.6	-	-	100.2	98.0
CC1(C)CC(=O)C2=C(C1)c1c(ccc3ccccc13)NC2c1cc([N+](=O)[O-])cc([N+](=O)[O-])c1O (centres undefined)	-	-	-	-	-	98	-
CCc1ccc(CNC(=O)c2cc3c(C)nc4ccccc4c3o2)cc1	-	-	93.6	-	.	95.2	86.5
CN(C)C(=O)COC(=O)c1ccccc1Sc1ccccc1C#N	-	-	-	-	-	.	.
COc1ccc(-c2csc(NC(=O)C3CCN(c4ncnc5sc(C)c(C)c45)CC3)n2)cc1OC	-	-	78.0	-	-	73.9	79.0
CC(C)NC[C@H](O)c1ccc(O)c(O)c1	-	-	-	-	-	.	.
Nc1nnnn1/N=C/C(Br)=C/c1ccccc1	-	-	-	-	-	-	-
O=C(Nc1ccc(OC(F)(F)F)cc1)N1CCc2nc(NCc3cccc(Oc4ccccc4)c3)ncc2C1	-	-	-	.	-	-	-
C=C(C)C1CCC2(C(=O)O)CCC3(C)C(CCC4C5(C)C(C=O)C(O)C(C)(C)C5CCC43C)C12 (centres undefined)	-	-	76	-	-	-	-
O=C1NC(=S)SC1=Cc1ccccc1Cl	-	-	-	.	-	79.0	73.0
N[C@H](C(=O)N1CCC[C@@H]1C(=O)N1CCC2CCN(S(=O)(=O)c3ccccc3)CC21)c1ccccc1 (some centres undefined)	.	-	.	.	.	.	.
CN(CC(=O)Nc1cccc(F)c1)C(=O)c1ccc(N2CCCC2)c([N+](=O)[O-])c1	-	-	-	-	-	-	-
COCCNC(=O)c1c[nH]c2ccc(S(=O)(=O)N3CCc4ccccc43)cc2c1=O	-	-	-	-	-	.	.
O=C(c1ccc(Cn2c(=O)[nH]c3ccsc3c2=O)cc1)N1CCN(c2ccccc2)CC1	-	-	-	-	-	.	.
O=C(N=C1N(Cc2ccccc2)[C@@H](Cc2ccccc2)[C@]2(C=C3CCCCC3n3c(=O)n(-c4ccccc4)c(=O)n32)N1C(=O)OCc1ccccc1)c1ccccc1 (some centres undefined)	.	-	.	.	.	.	.
O=C(OCc1cc2ccccc2[nH]c1=O)c1ccc([N+](=O)[O-])cc1	-	-	-	-	-	.	.
O=C(CSc1nnc(-c2cccnc2)n1-c1ccc(Cl)cc1)Nc1ccc(S(=O)(=O)Nc2nccs2)cc1	.	-	.	.	.	.	.
Cc1cc(C)cc(NS(=O)(=O)c2ccc(-c3cnc(C4CC4)o3)cc2)c1	-	-	-	-	-	-	-
C=CCn1c(SCc2cccc(C(F)(F)F)c2)nnc1-c1ccc(OC)cc1	.	-	.	.	.	.	.

Bioassay records from PubChem BioAssay.
